Results on 13 compounds are retold here after ChEMBL document CHEMBL1132557, “Novel, potent, semisynthetic antimalarial carba analogues of the first-generation 1,2,4-trioxane artemether” (J Med Chem, 1999).

For one assay, the system named is Mus musculus. Briefly: Compound was tested in vivo for antimalarial activity against Plasmodium berghei in the mice (Mus musculus) model. Type of assay: functional. An outline of the steps: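 Male random Swiss albino mice, 18-22 g, infected ip with 10^7 P. berghei NS-strain parasitized erythrocytes; ip dosing once daily for four consecutive days starting on infection day; vehicle methanol/PBS/DMSO (2:5:3). Parasitemia read the day after last dose; ED50 (50% suppression vs vehicle-only controls) taken from log dose vs parasitemia plot.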

Assay [1] relates to Plasmodium falciparum. Briefly: In vitro antimalarial activity against chloroquine-sensitive Plasmodium falciparum HB3. The format is functional, organism-based. In short, it runs like this:
(§1)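 P. falciparum kept in human erythrocytes in RPMI 1640 with 25 mM HEPES, 32 mM NaHCO3, 10% human serum, under 3% O2/4% CO2/93% N2. 48-h assay at 2% parasitemia, 0.5% hematocrit; DMSO stocks diluted in medium; triplicates. [3H]hypoxanthine (0.5 μCi) added at 24 h, harvested 24 h later; IC50 by probit interpolation of log dose-response.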

Assay [2] concerns Plasmodium falciparum. Briefly: In vitro antimalarial activity against chloroquine-resistant Plasmodium falciparum K1.
The subject of assay [3] is Plasmodium falciparum. Briefly: In vitro antimalarial activity against chloroquine-sensitive Plasmodium falciparum K1. Type of assay: functional, organism-based. In short, it runs like this:
as §1

Each structure is given as a SMILES string.

For orientation: ED50 means the midpoint of the dose-response relation. By IC50 is commonly meant the concentration needed to halve the response being measured. A higher IC50 goes with weaker potency. For `C[C@H]1[C@@H](CCO)O[C@@H]2OC3(C)CC[C@H]4[C@H](C)CC[C@@H]1[C@@]24OO3` (single isomer, unassigned), in the assay with Mus musculus, the ED50 worked out at 7.81 mg/kg. The IC50 turned out to be 3.51 nM in the assay on Plasmodium falciparum [1] and 6.67 nM in the assay with Plasmodium falciparum [2].
As for `C[C@H]1[C@@H](CCOCc2cccc(F)c2)O[C@@H]2OC3(C)CC[C@H]4[C@H](C)CC[C@@H]1[C@@]24OO3` (single isomer, unassigned), the results for the 50% inhibitory concentration (IC50) in the assay on Plasmodium falciparum [1] and with Plasmodium falciparum [2] were 0.32 nM and 6.43 nM, respectively.
As for `C[C@H]1[C@@H](CCOCc2ccccc2C(F)(F)F)O[C@@H]2OC3(C)CC[C@H]4[C@H](C)CC[C@@H]1[C@@]24OO3` (single isomer, unassigned), the IC50 is 1.64 nM with Plasmodium falciparum [1] and 3.6 nM in the assay with Plasmodium falciparum [2].
The corresponding values for `C[C@H]1[C@@H](CCOC(=O)c2ccccc2F)O[C@@H]2OC3(C)CC[C@H]4[C@H](C)CC[C@@H]1[C@@]24OO3` (single isomer, unassigned) are 0.53 nM and 1.12 nM.
For `C[C@H]1[C@@H](CCOC(=O)c2ccc(F)cc2)O[C@@H]2OC3(C)CC[C@H]4[C@H](C)CC[C@@H]1[C@@]24OO3` (single isomer, unassigned), the IC50 came out at 0.69 nM in the assay with Plasmodium falciparum [1] and 1.92 nM in the assay on Plasmodium falciparum [2].
Take `C[C@H]1[C@@H](CCOC(=O)c2ccc(C(F)(F)F)cc2)O[C@@H]2OC3(C)CC[C@H]4[C@H](C)CC[C@@H]1[C@@]24OO3` (single isomer, unassigned): the IC50 in the assay with Plasmodium falciparum [1] amounted to 0.59 nM; in the assay with Plasmodium falciparum [2], 14.2 nM.
For `C[C@H]1[C@@H](CCOC(=O)c2cccc(F)c2)O[C@@H]2OC3(C)CC[C@H]4[C@H](C)CC[C@@H]1[C@@]24OO3` (single isomer, unassigned), the 50% effect level in the assay with Mus musculus (ED50) was put at a dose of 6.99 mg/kg. In addition, the half-inhibitory concentration (IC50) stood at 0.35 nM in the assay with Plasmodium falciparum [1] and 3.78 nM in the assay with Plasmodium falciparum [2].
With `C[C@H]1[C@@H](CCOC(=O)c2cccc(C(F)(F)F)c2)O[C@@H]2OC3(C)CC[C@H]4[C@H](C)CC[C@@H]1[C@@]24OO3` (single isomer, unassigned), the figures for the 50% inhibitory concentration (IC50) in the assay with Plasmodium falciparum [1] and in the assay with Plasmodium falciparum [2] were 0.64 nM and 4.7 nM, respectively.
On to `C[C@H]1[C@@H](CCOCc2ccc(C(F)(F)F)cc2)O[C@@H]2OC3(C)CC[C@H]4[C@H](C)CC[C@@H]1[C@@]24OO3` (single isomer, unassigned), for which the 50% inhibitory concentration (IC50) turned out to be 4.24 nM in the assay on Plasmodium falciparum [1] and 3.75 nM with Plasmodium falciparum [3].
For `C[C@H]1[C@@H](CCOCc2ccc(F)cc2)O[C@@H]2OC3(C)CC[C@H]4[C@H](C)CC[C@@H]1[C@@]24OO3` (single isomer, unassigned), the IC50 was found to be 0.73 nM in the assay on Plasmodium falciparum [1] and 6.08 nM in the assay on Plasmodium falciparum [2].
`CO[C@H]1O[C@@H]2O[C@@]3(C)CC[C@H]4[C@H](C)CC[C@@H]([C@H]1C)[C@@]24OO3` [ARTEMETHER]: in the assay on Mus musculus, the 50% effective dose (ED50) is 3.15 mg/kg.
In the case of `C[C@@H]1CC[C@H]2[C@@H](C)C(=O)O[C@@H]3O[C@@]4(C)CC[C@@H]1[C@]32OO4` [ARTEMISININ], the IC50 was determined as 3.04 nM with Plasmodium falciparum [1] and 3.6 nM with Plasmodium falciparum [2].
Compound `C[C@H]1[C@@H](O)O[C@@H]2O[C@@]3(C)CC[C@H]4[C@H](C)CC[C@@H]1[C@@]24OO3` [ARTENIMOL] came in with a 50% effective dose (ED50) in the assay on Mus musculus of 1.15 mg/kg. For the same compound, the half-inhibitory concentration (IC50) in the assay with Plasmodium falciparum [1] was found to be 1.04 nM; in the assay on Plasmodium falciparum [2], 2.2 nM.
